Test results taken from paper PMC5668626 (Biochemistry and Biophysics Reports, 2015).

Key:
[1] = target: T1, PfP2-tetramer (Plasmodium falciparum P2, recombinant) (Plasmodium falciparum, UniProt O00806); test: isothermal titration calorimetry; format: binding
T1 sequence (O00806 1-112): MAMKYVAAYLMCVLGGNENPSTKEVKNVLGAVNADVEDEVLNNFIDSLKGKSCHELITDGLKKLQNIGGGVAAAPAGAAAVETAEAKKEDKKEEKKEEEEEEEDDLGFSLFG
Outline: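 Recombinant PfP2 tetramer (0.075 mM) in the sample cell, with buffer in the reference cell, at pH 7.4 and 25 °C. The hydrophobic dye ligand (15 mM, syringe) was added in 50 injections of 5 μl, each lasting 10 s and spaced 4 min apart, with stirring. Titration heats were fitted to a binding model for K, ΔH, ΔS and n.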

[2] = target: Plasmodium falciparum P2 (recombinant) (Plasmodium falciparum); test: SEC

Kd [1] [µM] | Compound | stoichiometry N [2]
102 | O=S(=O)(O)c1cccc2cccc(Nc3ccccc3)c12 [ANS] | –
– | Plasmodium falciparum P2 (recombinant) (natural protein) | 4
